ChEMBL document CHEMBL1156843, “3,5-Bis(benzylidene)-1-[4-2-(morpholin-4-yl)ethoxyphenylcarbonyl]-4-piperidone hydrochloride: a lead tumor-specific cytotoxin which induces apoptosis and autophagy” (Bioorg Med Chem Lett, 2010)
Activity calls are given as the source filed them. No cut-off for these calls is given here.

Assays:
HSC-2 [1] = experiment: Selectivity index, ratio of CC50 for human normal cells to CC50 for human HSC2 cells; format: functional
Procedure, shortened: (§1)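 Ratio of the mean CC50 over three normal human lines (HGF gingival fibroblasts, HPC pulp cells, HPLF periodontal ligament fibroblasts) to the CC50 for the given tumor line. Each CC50 is the mean of two independent determinations.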

[2] = Cytotoxicity against human HGF cells; format: cell-based
[3] = Cytotoxicity against human HPLF cells; format: cell-based
HSC-4 [4] = experiment: Cytotoxicity against human HSC4 cells; format: functional
Procedure, shortened: (§2)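 Each value is the mean of two independent determinations.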

[5] = Cytotoxicity against human HPC cells; format: cell-based
HL-60 [6] = experiment: Selectivity index, ratio of CC50 for human normal cells to CC50 for human HL60 cells; format: functional; procedure, shortened: as §1
HSC-2 [7] = experiment: Cytotoxicity against human HSC2 cells; format: functional; procedure, shortened: as §2
HL-60 [8] = experiment: Cytotoxicity against human HL60 cells; format: functional; procedure, shortened: as §2
HSC-4 [9] = experiment: Selectivity index, ratio of CC50 for human normal cells to CC50 for human HSC4 cells; format: functional; procedure, shortened: as §1
HSC-2 [10] = experiment: Induction of acidic organelles formation in human HSC2 cells at 4 to 8 uM after 6 hrs; format: functional, cell-based
Procedure, shortened: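 Acidic organelle formation scored in HSC-2 cells after 6 h exposure; reference condition was culture in Hank's balanced salt solution for 1 h.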

HT-29 [11] = experiment: Cell cycle arrest in human HT-29 cells assessed as accumulation at S phase at 5 uM after 48 hrs by flow cytometry; format: functional
Procedure, shortened: (§3)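 HT29 cells plated and grown 48 h to 50–60% confluency, then exposed to compound for 48 h. Cells trypsinized, PBS-washed, fixed overnight in 70% ethanol at 4 °C. Held 1 h on ice, then DNA content read by flow cytometry.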

HSC-2 [12] = experiment: Induction of bell-shaped internucleosomal DNA fragmentation in human HSC2 cells at 2 to 32 uM after 7 hrs; format: functional, cell-based
HT-29 [13] = experiment: Cytotoxicity against human HT-29 cells after 96 hrs by MTT assay; format: functional, cell-based; conditions: HT-29, 96 h
Procedure, shortened: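 HT29 cells (ATCC) kept in DMEM with 10% fetal calf serum under 5% CO2 at 37 °C. Cells detached with trypsin and seeded at 9000 cells/well, then allowed 24 h to attach. Compound added at a range of concentrations; medium-only wells served as controls. After 96 h, proliferation was estimated from MTT reduction read at 540 nm.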

HT-29 [14] = experiment: Cell cycle arrest in human HT-29 cells assessed as accumulation at G1 phase at 5 uM after 48 hrs by flow cytometry; format: functional; procedure, shortened: as §3
HL-60 [15] = experiment: Induction of bell-shaped internucleosomal DNA fragmentation in human HL60 cells at 1 to 2 uM after 7 hrs; format: functional, cell-based
HT-29 [16] = experiment: Cell cycle arrest in human HT-29 cells assessed as accumulation at sub-G1 phase at 5 uM after 48 hrs by flow cytometry; format: functional; procedure, shortened: as §3
HT-29 [17] = experiment: Cell cycle arrest in human HT-29 cells assessed as accumulation at G2/M phase at 5 uM after 48 hrs by flow cytometry; format: functional; procedure, shortened: as §3

Row | Compound | Selectivity Index (HSC-2 [1]) | CC50 [2] | CC50 [3] | CC50 (HSC-4 [4]) | CC50 [5] | Selectivity Index (HL-60 [6]) | CC50 (HSC-2 [7]) | CC50 (HL-60 [8]) | Selectivity Index (HSC-4 [9]) | Activity (HSC-2 [10]) | Activity (HT-29 [11]) | Activity (HSC-2 [12]) | IC50 (HT-29 [13]) | Activity (HT-29 [14]) | Activity (HL-60 [15]) | Activity (HT-29 [16]) | Activity (HT-29 [17])
1 | CN(C)CCOc1ccc(C(=O)N2C/C(=C\c3ccc([N+](=O)[O-])cc3)C(=O)/C(=C/c3ccc([N+](=O)[O-])cc3)C2)cc1.Cl | 6.5 | 7 µM | 5.9 µM | 0.71 µM | 5.2 µM | 19 | 0.93 µM | 0.31 µM | 8.5 |  |  |  |  |  |  |  | 
2 | CCN(CC)CCOc1ccc(C(=O)N2C/C(=C\c3ccccc3)C(=O)/C(=C/c3ccccc3)C2)cc1.Cl | 2.4 | 4.2 µM | 6 µM | 2 µM | 12 µM | 12 | 3.1 µM | 0.61 µM | 3.7 |  |  |  |  |  |  |  | 
3 | Cl.O=C1/C(=C/c2ccccc2)CN(C(=O)c2ccc(OCCN3CCCCC3)cc2)C/C1=C\c1ccccc1 | 2.7 | 4.6 µM | 7.4 µM | 2.5 µM | 12 µM | 5.7 | 3 µM | 1.4 µM | 3.2 |  |  |  |  |  |  |  | 
4 | Cl.O=C1/C(=C/c2ccccc2)CN(C(=O)c2ccc(OCCN3CCOCC3)cc2)C/C1=C\c1ccccc1 | 29 | 83 µM | 30 µM | 2.4 µM | 95 µM | 58 | 2.4 µM | 1.2 µM | 29 | Active | 25.2% | inactive | 3.75 µM | 50.5% | Active | 11.4% | 11.1%
5 | Cc1ccc(/C=C2\CN(C(=O)c3ccc(OCCN(C)C)cc3)C/C(=C\c3ccc(C)cc3)C2=O)cc1.Cl | 4.4 | 7.9 µM | 3.4 µM | 2.1 µM | 7.2 µM | 7.3 | 1.4 µM | 0.85 µM | 3 |  |  |  |  |  |  |  | 
6 | CCN(CC)CCOc1ccc(C(=O)N2C/C(=C\c3ccc(C)cc3)C(=O)/C(=C/c3ccc(C)cc3)C2)cc1.Cl | 2.6 | 3.6 µM | 4.6 µM |  | 9.3 µM | 7.3 |  |  | 2.5 |  |  |  |  |  |  |  | 
7 | Cc1ccc(/C=C2\CN(C(=O)c3ccc(OCCN4CCOCC4)cc3)C/C(=C\c3ccc(C)cc3)C2=O)cc1.Cl | 15 | 10 µM | 12 µM | 2 µM | 49 µM | 20 | 1.6 µM | 1.2 µM | 12 |  |  |  |  |  |  |  | 
8 | CN(C)CCOc1ccc(C(=O)N2C/C(=C\c3ccccc3)C(=O)/C(=C/c3ccccc3)C2)cc1.Cl | 2.2 | 3.6 µM | 8.9 µM | 2.1 µM | 13 µM | 8.5 | 3.8 µM | 1 µM | 4.1 |  |  |  |  |  |  |  | 
9 | Cl.O=C1/C(=C/c2ccc([N+](=O)[O-])cc2)CN(C(=O)c2ccc(OCCN3CCCCC3)cc2)C/C1=C\c1ccc([N+](=O)[O-])cc1 | 6.5 | 8 µM | 4.9 µM | 0.9 µM | 3.9 µM | 19 | 0.86 µM | 0.29 µM | 6.2 |  |  |  |  |  |  |  | 
10 | CN(C)CCOc1ccc(C(=O)N2C/C(=C\c3ccc(Cl)cc3)C(=O)/C(=C/c3ccc(Cl)cc3)C2)cc1.Cl | 5.6 | 23 µM | 4.3 µM | 1.8 µM | 11 µM | 7.5 | 2.3 µM | 1.7 µM | 7.1 |  |  |  |  |  |  |  | 
11 | Cl.O=C1/C(=C/c2ccc([N+](=O)[O-])cc2)CN(C(=O)c2ccc(OCCN3CCOCC3)cc2)C/C1=C\c1ccc([N+](=O)[O-])cc1 | 13 | 12 µM | 9.3 µM | 0.74 µM | 8.2 µM | 28 | 0.76 µM | 0.35 µM | 13 |  |  |  |  |  |  |  | 
12 | Cl.O=C1/C(=C/c2ccc(Cl)cc2)CN(C(=O)c2ccc(OCCN3CCCCC3)cc2)C/C1=C\c1ccc(Cl)cc1 | >3.5 | > 400 µM | 340 µM |  | > 400 µM | >6 |  |  | >7.9 |  |  |  |  |  |  |  | 
13 | Cl.O=C1/C(=C/c2ccc(Cl)cc2)CN(C(=O)c2ccc(OCCN3CCOCC3)cc2)C/C1=C\c1ccc(Cl)cc1 | >5.5 | 400 µM | 360 µM | 18 µM | > 400 µM | > 11 | 71 µM | 36 µM | >22 |  |  |  |  |  |  |  | 
14 | CC[N+](C)(CC)CCOc1ccc(C(=O)N2C/C(=C\c3ccc([N+](=O)[O-])cc3)C(=O)/C(=C/c3ccc([N+](=O)[O-])cc3)C2)cc1.[I-] | 1.2 | 93 µM | 13 µM | 61 µM | 130 µM | 2.7 | 67 µM | 29 µM | 1.3 |  |  |  |  |  |  |  | 
15 | CC[N+](C)(CC)CCOc1ccc(C(=O)N2C/C(=C\c3ccc(C)cc3)C(=O)/C(=C/c3ccc(C)cc3)C2)cc1.[I-] | 1.4 | 34 µM | 8.3 µM | 17 µM | 29 µM | 1.5 | 17 µM | 16 µM | 1.4 |  |  |  |  |  |  |  | 
16 | CCN(CC)CCOc1ccc(C(=O)N2C/C(=C\c3ccc(Cl)cc3)C(=O)/C(=C/c3ccc(Cl)cc3)C2)cc1.Cl | >2.1 | 230 µM | > 400 µM |  | > 400 µM | >7.5 |  |  | >10 |  |  |  |  |  |  |  | 
17 | CC[N+](C)(CC)CCOc1ccc(C(=O)N2C/C(=C\c3ccccc3)C(=O)/C(=C/c3ccccc3)C2)cc1.[I-] | 1.1 | 160 µM | 79 µM | 82 µM | 170 µM | 1.7 | 130 µM | 82 µM | 1.7 |  |  |  |  |  |  |  | 
18 | Cc1ccc(/C=C2\CN(C(=O)c3ccc(OCCN4CCCCC4)cc3)C/C(=C\c3ccc(C)cc3)C2=O)cc1.Cl | 3 | 6 µM | 5.5 µM | 4.1 µM | 15 µM | 3.8 | 2.9 µM | 2.3 µM | 2.2 |  |  |  |  |  |  |  | 
19 | CCN(CC)CCOc1ccc(C(=O)N2C/C(=C\c3ccc([N+](=O)[O-])cc3)C(=O)/C(=C/c3ccc([N+](=O)[O-])cc3)C2)cc1.Cl | 5.2 | 5 µM | 5.9 µM |  | 4.5 µM | 20 |  |  | 4.6 |  |  |  |  |  |  |  | 
20 | CC[N+](C)(CC)CCOc1ccc(C(=O)N2C/C(=C\c3ccc(Cl)cc3)C(=O)/C(=C/c3ccc(Cl)cc3)C2)cc1.[I-] | 0.7 | > 400 µM | 9.4 µM | 220 µM | > 400 µM | >4.2 | > 400 µM | 64 µM | >1.2 |  |  |  |  |  |  |  | 
21 | N[C@@H](Cc1ccc(N(CCCl)CCCl)cc1)C(=O)O | >5.7 | > 200 µM | > 200 µM |  | > 200 µM | >33 |  |  | >2.5 |  |  |  |  |  |  |  | 
